Test results from ChEMBL document CHEMBL4382192, “Discovery of a potent dual ALK and EGFR T790M inhibitor” (Eur J Med Chem, 2017).

Legend:
[1] = Drug uptake in mouse lung at 2 mg/kg, iv after 8 hrs; format: ADME, organism-based; conditions: read-out: Drug uptake
[2] = system: Tyrosine-protein kinase ABL1 (Homo sapiens), P00519 [Q252H]; assay: Binding affinity to human phosphorylated ABL1 Q252H mutant expressed in mammalian expression system assessed as residual binding level at 1 uM by Kinomescan method relative to control
Method in brief: (§1)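 Kinome-wide selectivity panel run by the KINOMEscan method, with the test compound at a single concentration of 1 μM. Wild-type and mutant kinases were profiled in the same screen.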

[3] = target: Serine/threonine-protein kinase B-raf (Homo sapiens) (UniProt P15056); assay: Binding affinity to wild-type human partial length BRAF (S429 to E741 residues) expressed in mammalian expression system assessed as residual binding level at 1 uM by Kinomescan method relative to control
Serine/threonine-protein kinase B-raf (Homo sapiens), sequence (P15056 whole entry, the tested form may be a part): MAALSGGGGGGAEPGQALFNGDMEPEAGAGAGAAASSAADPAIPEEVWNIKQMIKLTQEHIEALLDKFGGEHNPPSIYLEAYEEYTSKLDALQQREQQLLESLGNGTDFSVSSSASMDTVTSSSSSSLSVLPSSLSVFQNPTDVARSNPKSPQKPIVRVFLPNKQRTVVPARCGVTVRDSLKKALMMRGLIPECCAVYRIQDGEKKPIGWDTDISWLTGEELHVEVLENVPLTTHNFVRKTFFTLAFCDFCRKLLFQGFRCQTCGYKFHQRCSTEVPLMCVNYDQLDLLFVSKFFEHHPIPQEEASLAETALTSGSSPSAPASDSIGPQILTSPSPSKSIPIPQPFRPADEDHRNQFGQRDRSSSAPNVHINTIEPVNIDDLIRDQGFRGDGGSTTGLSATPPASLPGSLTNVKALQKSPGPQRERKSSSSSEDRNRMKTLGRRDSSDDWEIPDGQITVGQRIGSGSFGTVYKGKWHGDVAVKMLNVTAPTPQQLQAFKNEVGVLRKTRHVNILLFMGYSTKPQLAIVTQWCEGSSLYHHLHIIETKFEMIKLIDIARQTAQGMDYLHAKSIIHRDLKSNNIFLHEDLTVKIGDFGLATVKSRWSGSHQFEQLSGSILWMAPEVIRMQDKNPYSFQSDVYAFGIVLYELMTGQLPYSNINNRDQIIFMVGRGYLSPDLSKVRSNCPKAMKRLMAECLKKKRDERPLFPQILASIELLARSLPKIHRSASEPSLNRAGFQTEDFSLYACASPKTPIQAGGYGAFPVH

[4] = system: Serine/threonine-protein kinase B-raf (Homo sapiens), P15056 [V600E]; assay: Binding affinity to human partial length BRAF V600E mutant (S429 to E741 residues) expressed in mammalian expression system assessed as residual binding level at 1 uM by Kinomescan method relative to control
Serine/threonine-protein kinase B-raf (Homo sapiens), P15056 [V600E], sequence (P15056 whole entry V600E, the tested form may be a part): as the sequence (P15056 whole entry, the tested form may be a part) above, with V600E counted along it

[5] = target: Cyclin-dependent kinase 11B (Homo sapiens) (UniProt P21127); assay: Binding affinity to wild-type human partial length CDC2L1 (P353 to G692 residues) expressed in bacterial expression system assessed as residual binding level at 1 uM by Kinomescan method relative to control
Cyclin-dependent kinase 11B (Homo sapiens), sequence (P21127 whole entry, the tested form may be a part): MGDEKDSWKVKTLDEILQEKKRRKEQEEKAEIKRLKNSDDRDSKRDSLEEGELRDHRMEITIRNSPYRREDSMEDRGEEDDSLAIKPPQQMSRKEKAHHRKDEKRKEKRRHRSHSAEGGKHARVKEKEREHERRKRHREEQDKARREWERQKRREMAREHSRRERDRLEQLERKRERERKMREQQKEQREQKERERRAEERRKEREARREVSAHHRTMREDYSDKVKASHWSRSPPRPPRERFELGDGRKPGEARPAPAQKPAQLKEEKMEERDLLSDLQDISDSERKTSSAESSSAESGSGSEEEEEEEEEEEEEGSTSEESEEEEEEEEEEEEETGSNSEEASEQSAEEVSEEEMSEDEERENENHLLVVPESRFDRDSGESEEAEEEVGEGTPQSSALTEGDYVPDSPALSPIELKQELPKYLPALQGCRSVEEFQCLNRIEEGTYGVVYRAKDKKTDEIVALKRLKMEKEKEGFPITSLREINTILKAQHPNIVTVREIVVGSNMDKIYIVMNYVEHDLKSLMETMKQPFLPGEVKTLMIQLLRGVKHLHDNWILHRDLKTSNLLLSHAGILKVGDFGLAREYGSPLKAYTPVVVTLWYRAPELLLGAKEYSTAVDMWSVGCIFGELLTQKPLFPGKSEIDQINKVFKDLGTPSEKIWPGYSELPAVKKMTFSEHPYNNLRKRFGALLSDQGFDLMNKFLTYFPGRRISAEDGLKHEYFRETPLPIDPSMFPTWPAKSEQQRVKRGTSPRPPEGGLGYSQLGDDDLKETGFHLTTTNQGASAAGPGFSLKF

[6] = target: Death-associated protein kinase 1 (Homo sapiens) (UniProt P53355); assay: Binding affinity to wild-type human partial length DAPK1 (M1 to F296 residues) expressed in bacterial expression system assessed as residual binding level at 1 uM by Kinomescan method relative to control
[7] = system: Epidermal growth factor receptor (Homo sapiens), P00533 [L861Q]; assay: Binding affinity to human partial length EGFR L861Q mutant (R669 to V1011 residues) expressed in bacterial expression system assessed as residual binding level at 1 uM by Kinomescan method relative to control; method in brief: as §1
[8] = target: Mitogen-activated protein kinase 3 (Homo sapiens) (UniProt P27361); assay: Binding affinity to wild-type human full length ERK1 (M1 to P379 residues) expressed in bacterial expression system assessed as residual binding level at 1 uM by Kinomescan method relative to control
Mitogen-activated protein kinase 3 (Homo sapiens), sequence (P27361 whole entry, the tested form may be a part): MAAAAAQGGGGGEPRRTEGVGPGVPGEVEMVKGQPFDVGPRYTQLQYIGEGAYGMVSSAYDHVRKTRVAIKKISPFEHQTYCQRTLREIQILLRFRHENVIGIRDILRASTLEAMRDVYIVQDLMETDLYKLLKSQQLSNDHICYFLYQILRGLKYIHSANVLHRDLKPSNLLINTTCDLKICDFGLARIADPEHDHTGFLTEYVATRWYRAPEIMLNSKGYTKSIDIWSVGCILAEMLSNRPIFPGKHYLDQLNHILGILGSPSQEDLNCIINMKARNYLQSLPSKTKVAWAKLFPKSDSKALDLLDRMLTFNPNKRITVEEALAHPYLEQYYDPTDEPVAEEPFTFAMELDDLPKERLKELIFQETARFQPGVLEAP
Method in brief: (§2)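 Single-point kinome-wide KINOMEscan binding panel, test compound at 1 μM, run by the provider's standard protocol.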

[9] = target: Tyrosine-protein kinase Fer (Homo sapiens) (UniProt P16591); assay: Binding affinity to wild-type human partial length FER (S542 to T822 residues) expressed in bacterial expression system assessed as residual binding level at 1 uM by Kinomescan method relative to control
[10] = system: Receptor-type tyrosine-protein kinase FLT3 (Homo sapiens), P36888 [D835Y]; assay: Binding affinity to human partial length FLT3 D835Y mutant (Q580 to Y969 residues) expressed in bacterial expression system assessed as residual binding level at 1 uM by Kinomescan method relative to control; method in brief: as §1
[11] = target: Tyrosine-protein kinase JAK2 (Homo sapiens) (UniProt O60674); assay: Binding affinity to wild-type human partial length JAK2 JH1 catalytic domain (A829 to G1132 residues) expressed in mammalian expression system assessed as residual binding level at 1 uM by Kinomescan method relative to control
[12] = system: Mast/stem cell growth factor receptor Kit (Homo sapiens), P10721 [D816H]; assay: Binding affinity to human partial length KIT D816H mutant (I571 to D952 residues) expressed in mammalian expression system assessed as residual binding level at 1 uM by Kinomescan method relative to control; method in brief: as §1
[13] = system: Mast/stem cell growth factor receptor Kit (Homo sapiens), P10721 [V559D,T670I]; assay: Binding affinity to human partial length KIT V559D/T670I double mutant (Y545 to D952 residues) expressed in bacterial expression system assessed as residual binding level at 1 uM by Kinomescan method relative to control; method in brief: as §1
[14] = target: Myosin light chain kinase 2, skeletal/cardiac muscle (Homo sapiens) (UniProt Q9H1R3); assay: Binding affinity to wild-type human partial length MYLK2 (D258 to K570 residues) expressed in bacterial expression system assessed as residual binding level at 1 uM by Kinomescan method relative to control
[15] = target: Myosin light chain kinase family member 4 (Homo sapiens) (UniProt Q86YV6); assay: Binding affinity to wild-type human partial length MYLK4 (V79 to S380 residues) expressed in bacterial expression system assessed as residual binding level at 1 uM by Kinomescan method relative to control
Myosin light chain kinase family member 4 (Homo sapiens), sequence (Q86YV6 whole entry, the tested form may be a part): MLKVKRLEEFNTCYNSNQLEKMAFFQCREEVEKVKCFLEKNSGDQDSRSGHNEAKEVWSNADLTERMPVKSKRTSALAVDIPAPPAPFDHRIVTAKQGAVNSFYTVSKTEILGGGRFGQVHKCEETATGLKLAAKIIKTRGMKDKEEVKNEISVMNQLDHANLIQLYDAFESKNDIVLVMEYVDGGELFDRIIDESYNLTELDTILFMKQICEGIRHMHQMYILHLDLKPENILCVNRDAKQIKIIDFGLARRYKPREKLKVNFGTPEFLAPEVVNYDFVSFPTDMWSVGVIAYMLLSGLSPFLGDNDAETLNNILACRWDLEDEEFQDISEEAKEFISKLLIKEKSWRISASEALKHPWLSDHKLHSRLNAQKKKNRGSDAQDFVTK

[16] = target: Serine/threonine-protein kinase OSR1 (Homo sapiens) (UniProt O95747); assay: Binding affinity to wild-type human full length OSR1 (M1 to S527 residues) expressed in mammalian expression system assessed as residual binding level at 1 uM by Kinomescan method relative to control; method in brief: as §2
[17] = target: Serine/threonine-protein kinase PAK 1 (Homo sapiens) (UniProt Q13153); assay: Binding affinity to wild-type human partial length PAK1 (S149 to H545 residues) expressed in bacterial expression system assessed as residual binding level at 1 uM by Kinomescan method relative to control
[18] = target: Serine/threonine-protein kinase PAK 4 (Homo sapiens) (UniProt O96013); assay: Binding affinity to wild-type human partial length PAK4 (Q144 to R438 residues) expressed in bacterial expression system assessed as residual binding level at 1 uM by Kinomescan method relative to control
[19] = target: Cyclin-dependent kinase 15 (Homo sapiens) (UniProt Q96Q40); assay: Binding affinity to wild-type human full length PFTAIRE2 (M1 to W384 residues) expressed in bacterial expression system assessed as residual binding level at 1 uM by Kinomescan method relative to control; method in brief: as §2
Cyclin-dependent kinase 15 (Homo sapiens), sequence (Q96Q40 whole entry, the tested form may be a part): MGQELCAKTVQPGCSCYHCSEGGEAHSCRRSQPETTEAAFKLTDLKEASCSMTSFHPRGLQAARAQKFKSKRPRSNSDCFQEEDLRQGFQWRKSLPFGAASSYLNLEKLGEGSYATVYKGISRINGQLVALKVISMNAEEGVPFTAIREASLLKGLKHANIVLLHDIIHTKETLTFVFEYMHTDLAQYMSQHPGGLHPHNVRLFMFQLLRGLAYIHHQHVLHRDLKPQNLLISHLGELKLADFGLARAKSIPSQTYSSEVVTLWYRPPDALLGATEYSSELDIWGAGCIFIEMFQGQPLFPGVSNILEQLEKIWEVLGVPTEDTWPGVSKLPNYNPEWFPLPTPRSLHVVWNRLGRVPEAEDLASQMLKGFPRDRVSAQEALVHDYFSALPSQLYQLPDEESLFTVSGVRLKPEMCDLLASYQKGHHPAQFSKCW

[20] = target: Protein kinase C epsilon type (Homo sapiens) (UniProt Q02156); assay: Binding affinity to wild-type human partial length PRKCE (A378 to P737 residues) expressed in mammalian expression system assessed as residual binding level at 1 uM by Kinomescan method relative to control
[21] = target: Serine/threonine-protein kinase RIO3 (Homo sapiens) (UniProt O14730); assay: Binding affinity to wild-type human full length RIOK3 (M1 to E519 residues) expressed in bacterial expression system assessed as residual binding level at 1 uM by Kinomescan method relative to control; method in brief: as §2
[22] = target: Ribosomal protein S6 kinase alpha-6 (Homo sapiens) (UniProt Q9UK32); assay: Binding affinity to wild-type human partial length N-terminal RSK4 kinase domain 1 (M1 to E397 residues) expressed in mammalian expression system assessed as residual binding level at 1 uM by Kinomescan method relative to control
Ribosomal protein S6 kinase alpha-6 (Homo sapiens), sequence (Q9UK32 whole entry, the tested form may be a part): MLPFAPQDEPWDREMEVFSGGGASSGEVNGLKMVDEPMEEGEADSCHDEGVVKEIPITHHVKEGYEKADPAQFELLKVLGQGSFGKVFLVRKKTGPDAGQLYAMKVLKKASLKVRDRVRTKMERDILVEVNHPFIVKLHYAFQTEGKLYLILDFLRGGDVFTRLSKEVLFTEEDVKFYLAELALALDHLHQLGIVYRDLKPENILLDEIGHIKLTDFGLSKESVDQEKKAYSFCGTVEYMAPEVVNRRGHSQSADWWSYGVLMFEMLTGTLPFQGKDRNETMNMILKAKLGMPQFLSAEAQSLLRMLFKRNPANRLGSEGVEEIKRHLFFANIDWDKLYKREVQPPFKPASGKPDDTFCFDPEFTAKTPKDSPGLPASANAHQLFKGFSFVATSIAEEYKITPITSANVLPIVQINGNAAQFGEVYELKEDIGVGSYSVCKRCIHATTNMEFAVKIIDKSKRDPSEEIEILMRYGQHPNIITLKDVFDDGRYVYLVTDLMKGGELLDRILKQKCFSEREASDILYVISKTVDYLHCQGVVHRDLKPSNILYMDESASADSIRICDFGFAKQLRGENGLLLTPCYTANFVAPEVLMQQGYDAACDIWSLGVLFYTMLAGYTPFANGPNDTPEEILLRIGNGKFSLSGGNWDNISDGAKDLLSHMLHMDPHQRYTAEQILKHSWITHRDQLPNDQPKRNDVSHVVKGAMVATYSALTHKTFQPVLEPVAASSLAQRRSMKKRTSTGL

[23] = target: Serine/threonine-protein kinase SBK1 (Homo sapiens) (UniProt Q52WX2); assay: Binding affinity to wild-type human partial length SBK1 (P23 to P348 residues) expressed in mammalian expression system assessed as residual binding level at 1 uM by Kinomescan method relative to control
[24] = target: Non-receptor tyrosine-protein kinase TNK1 (Homo sapiens) (UniProt Q13470); assay: Binding affinity to wild-type human full length TNK1 (M1 to P661 residues) expressed in bacterial expression system assessed as residual binding level at 1 uM by Kinomescan method relative to control
Non-receptor tyrosine-protein kinase TNK1 (Homo sapiens), sequence (Q13470 whole entry, the tested form may be a part): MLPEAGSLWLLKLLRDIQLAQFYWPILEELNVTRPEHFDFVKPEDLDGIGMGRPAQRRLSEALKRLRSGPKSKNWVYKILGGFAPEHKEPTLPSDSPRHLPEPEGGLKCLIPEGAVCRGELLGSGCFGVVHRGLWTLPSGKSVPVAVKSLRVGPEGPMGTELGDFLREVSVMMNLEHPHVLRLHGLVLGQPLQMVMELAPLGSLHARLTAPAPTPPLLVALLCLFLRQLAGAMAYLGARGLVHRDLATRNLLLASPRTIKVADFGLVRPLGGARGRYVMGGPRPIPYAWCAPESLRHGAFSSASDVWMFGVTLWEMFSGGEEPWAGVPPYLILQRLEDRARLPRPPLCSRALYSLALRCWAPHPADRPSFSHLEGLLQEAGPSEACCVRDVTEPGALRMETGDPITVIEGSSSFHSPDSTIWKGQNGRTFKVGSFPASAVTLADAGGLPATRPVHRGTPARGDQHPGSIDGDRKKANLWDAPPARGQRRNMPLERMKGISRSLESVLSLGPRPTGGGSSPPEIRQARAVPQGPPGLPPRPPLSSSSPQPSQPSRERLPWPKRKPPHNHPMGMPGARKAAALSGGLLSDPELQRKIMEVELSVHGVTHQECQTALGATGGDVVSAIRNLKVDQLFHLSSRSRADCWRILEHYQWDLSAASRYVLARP

With `C=CC(=O)Nc1cc(Nc2ncc(Cl)c(Nc3ccccc3S(=O)(=O)C(C)C)n2)c(OC)cc1N(C)CCN(C)C` the concentration at 8 h [1] was 110 nM, the Activity [2] was 2.8% and the Activity [3] was 95%. The Activity [4] was 88%, the Activity [5] was 75% and the Activity [6] was 59%. The Activity [7] was 2%, the Activity [8] was 77% and the Activity [9] was 0%. It also gave an Activity [10] of 3.6%, an Activity [11] of 5.7% and an Activity [12] of 41%. For the same molecule, the Activity [13] was 60%, the Activity [14] was 77% and the Activity [15] was 98%. It also gave an Activity [16] of 16%, an Activity [17] of 65% and an Activity [18] of 78%. The Activity [19] was 90%, the Activity [20] was 99% and the Activity [21] was 93%. For the same molecule, the Activity [22] was 15%, the Activity [23] was 1.9% and the Activity [24] was 3.3%.
